Screening results (PubChem BioAssay)
In the library only some 1.6% were active in any assay of this set; here they are far more common.
proCasp7 act – procaspase-7 activators, primary screen, counter-screen for procaspase-3 activator project, biochemical, absorbance, HTS, human; recombinant procaspase-7, Ac-DEVD-pNA absorbance 405 nm; D23A/D198A/D206A triple mutant, cannot self-cleave; scale: DMSO 0, 5 µM enzyme 100; hit rate 0.093% among 330,000; Caspase-7 (Homo sapiens), P55210; activation, % at 8.5 µM;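 active means percent activation above the screen-wide mean plus 3 SD, cut at about 25% in these data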
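Detection: p-Nitroaniline absorbance at 405 nm, read at 0 and 120 min; system: Uncleavable procaspase-7 mutant enzyme; evaluation: % activation from two-timepoint absorbance difference, scaled to controls; times: 1 h enzyme–compound preincubation and 2 h substrate reaction, both 25 °C; buffer or medium: Zinc-free HEPES pH 7.4 with 300 mM NaCl, 0.01% Triton X-100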
proCasp3 act – activators of human procaspase-3 D3A mutant, primary screen, biochemical, absorbance, PC-3 D3A mutant, single concentration | recombinant procaspase-3 D3A, Ac-DEVD-pNA absorbance 405 nm | activation, % at 8.5 µM | hit rate 0.11% among 330,000;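 active means activation above the mean of all tested compounds plus 3 SD, cut at about 21% in these data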
Target sequence (P42574 whole entry D9A/D28A/D175A): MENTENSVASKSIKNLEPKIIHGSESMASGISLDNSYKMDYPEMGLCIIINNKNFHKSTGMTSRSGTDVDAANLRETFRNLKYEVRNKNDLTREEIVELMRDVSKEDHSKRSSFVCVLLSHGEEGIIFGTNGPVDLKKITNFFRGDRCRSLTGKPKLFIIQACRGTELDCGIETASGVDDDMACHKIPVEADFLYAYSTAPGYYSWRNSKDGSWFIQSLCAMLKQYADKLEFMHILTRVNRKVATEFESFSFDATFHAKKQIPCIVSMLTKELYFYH
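Test system: Procaspase-3 D3A mutant; medium: Zinc-free HEPES/NaCl buffer with 0.01% Triton X-100 at pH 7.4; reagent: DEVD-pNA substrate; doses: one concentration, 8.5 µM nominal, 0.8% DMSO; times: 1 h preincubation plus 2 h reaction at 25 °C; signal: Epi-absorbance at 405 nm of released p-nitroaniline, 0 and 120 min; replicates: singlicate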
KLK7 zymogen act – proKLK7 zymogen activators, primary screen, biochemical, fluorescence intensity. Kallikrein-7 (Homo sapiens), P49862. purified proKLK7, EDANS-DABCYL substrate fluorescence; 100% is mature enzyme control, 0% vehicle. activation, % at 7 µM. hit rate 0.9% among 370,000;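 active means activation above the mean of all tested compounds plus 3 SD, computed per campaign excluding outliers beyond control limits, cut at about 13% in these data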
Target sequence (P49862 whole entry, looked up): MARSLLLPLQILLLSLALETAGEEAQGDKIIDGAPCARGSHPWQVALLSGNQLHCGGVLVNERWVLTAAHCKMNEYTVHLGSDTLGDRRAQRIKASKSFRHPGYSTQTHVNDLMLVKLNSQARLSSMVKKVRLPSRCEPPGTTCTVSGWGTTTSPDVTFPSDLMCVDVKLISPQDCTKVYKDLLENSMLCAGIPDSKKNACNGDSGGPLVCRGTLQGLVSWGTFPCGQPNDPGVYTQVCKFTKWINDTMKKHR
Neddylation inh – inhibitors of cullin neddylation, primary screen, biochemical, TR-FRET, uHTS, NAE and Ubc12. calls only at 25 µM. NEDD8-conjugating enzyme Ubc12 (Homo sapiens) + NEDD8-activating enzyme E1 regulatory …. hit rate 0.58% among 360,000. AID 651699, 2012; in the data active means inhibition above about 36%
KLK7 act conf – proKLK7 zymogen activators, confirmation, biochemical, fluorescence intensity, triplicate | hit rate 68% among 3,200 | shares compounds with KLK7 zymogen act | activation, % at 7 µM | purified proKLK7, EDANS-DABCYL substrate fluorescence; scaled: vehicle 0, mature enzyme 100;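 active means activation, as change over the incubation, above the mean of all tested compounds plus 3 SD, cut at about 13% in these data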
EDANS-DABCYL int – EDANS-DABCYL substrate optical interference, artefact control for kallikrein-7 zymogen activator project, biochemical, fluorescence intensity, high throughput. AID 686952, 2013. activation, % at 7 µM. shares compounds with KLK7 zymogen act. no enzyme, 4 h; solvent 0%, active enzyme control 100%. hit rate 80% among 3,200;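 active means activation above the all-compound mean plus 3 SD, ignoring values outside control-based bounds, cut at about 4.8% in these data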;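 further: value is the 4 h activation minus the activation read at time zero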
K7 EDANS ctr – optically interferes with EDANS-DABCYL fluorescence, kallikrein-7 activator counter-screen; shares compounds with KLK7 zymogen act; AID 720493; hit rate 20% among 250; EDANS-DABCYL peptide fluorescence interference, no enzyme; EC50, µM;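 active means compounds that raise the fluorescence signal in this interference counterscreen, with EC50 at or below 10 µM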;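 further: intact quenched peptide substrate alone read at 355 nm excitation and 520 nm emission; signal is fluorescence gain from T0 to T4 after four hours at room temperature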
A number is an active result; . = inactive; / = no result shown; + = active, no number.

SMILES	proCasp7 act	proCasp3 act	KLK7 zymogen act	Neddylation inh	KLK7 act conf	EDANS-DABCYL int	others
O=S(=O)(c1ccc(-c2cn3ccccc3n2)cc1)N1CCOCC1	.	.	16	/	19	16	K7 EDANS ctr=.
CC(C)(C)NC(=O)C[C@H]1C[C@H](C(=O)N2CCCCC2)[C@@]2(C)c3[nH]c4cc(-c5ccco5)ccc4c3CCN2C1=O	.	.	77	/	74	79
CN1CCN(NC(=O)c2cc(-c3ccccn3)nc3ccccc23)CC1	.	.	.	.	/	/
Cc1cccn2c(=O)c3cc(C#N)c(=NC(=O)c4ccccc4)n(Cc4ccco4)c3nc12	.	.	45.0	/	26.7	17.0	K7 EDANS ctr=7.82
COc1ccc(OC)c(NC(=O)Nc2c(O)ccc3ccccc23)c1	.	.	.	.	/	/
Cc1ccc(C(=O)NCCn2c(N)c(C#N)c3nc4ccccc4nc32)cc1	.	.	.	/	/	/
Cc1cc(C)c2c(n1)nn1c(NCCCN(C)C)cc(C)nc21	.	.	72	/	46	48
CCNc1nc(C)c(CN(C(C)=O)c2ccccc2)nc1C#N	.	.	32.6	/	28.4	23.8	K7 EDANS ctr=.
CC(OC(=O)c1ccc(C(C)(C)C)cc1)C(=O)NC1CCCCC1C (stereo not given)	.	.	.	.	/	/
O=C(COC(=O)c1cc(Cl)ccc1O)Nc1ccc2c(c1)OCCO2	.	.	18.9	.	19.0	16.3
COc1ccc2nc(C)c3c(c2c1)OC(C)C3 (stereo not given)	.	.	.	.	/	/
Nc1c(C(=O)NCCN2CCOCC2)c2nc3ccccc3nc2n1-c1ccccc1	.	.	28	/	.	9.1
Nc1ccc2nc(-c3cccc(-c4nc5ccc(N)cc5[nH]4)c3)[nH]c2c1	.	.	.	.	/	/
CCc1cc(=O)oc2c3c(cc(OCC(=O)NC4CC4)c12)OC(C)(C)CC3	.	.	13	/	.	.
Clc1ccc2nc(-c3ccc(Cl)nc3)[nH]c2c1	.	.	.	.	/	/
CCNc1nc(N)c(C(=C(C#N)C#N)c2ccccc2)s1	.	.	33	/	139	139
CCOC(=O)c1c(-c2ccccc2)oc2ccc(OCC(O)CN(C)C)cc12 (stereo not given)	.	.	17	/	.	.
CCOC(=O)[C@]12CCCCC/C=C\1N(Cc1ccc(OC)cc1)C(=O)[C@H]2CC(=O)N1CCCC1	/	/	.	/	/	/
O=C(NCCO)Nc1ccc2nsnc2c1	.	.	22	/	40	41
COc1ccc(Cl)cc1C1=NOC2(CCC2)C(=O)N1Cc1ccc(NC(C)=O)cc1	/	/	.	.	/	/
CC(C)(C)c1ccc(C(=O)N/N=C/c2cccc(Cl)c2)cc1	.	.	.	.	/	/
C=CCNC(=O)/C(C#N)=C/c1c(N2CCN(c3cccc(Cl)c3)CC2)nc2c(C)cccn2c1=O	.	.	14	/	.	33
COc1cccc2[nH]c3c(N4CCC5(CC4)OCCO5)ncnc3c12	.	.	39	/	38	45
CC[N+]1(C)CCC(O)(c2ccc(OC)cc2)C(C(=O)c2ccc(OC)cc2)C1 (stereo not given)	/	/	.	.	/	/
CCCN1CCN(C(=S)Nc2ccc3nc(N4CCN(CC)CC4)cc(C)c3c2)CC1	.	.	20	.	.	6.5
SMILES	proCasp7 act	proCasp3 act	KLK7 zymogen act	Neddylation inh	KLK7 act conf	EDANS-DABCYL int	others
CCc1ccc(-c2cn3nc(C)c(C)nc3n2)cc1	.	.	49.5	/	72.8	72.0
c1ccn2c(c1)nc1c2nc2ccccn21	.	.	81	/	70	73
CCC(SC1=N/C(=C/c2ccccc2OC)C(=O)N1c1ccccc1)C(=O)Nc1cc(C)on1 (stereo not given)	.	.	39	.	.	.
Cc1cc(-c2ccccc2)c2ccc(NC(=O)C(C)(C)C)nc2n1	.	.	33	.	.	.
CC12CCC(=O)N1c1c(sc3nc(N4CCOCC4)c4c(c13)CCCC4)C(=O)N2 (stereo not given)	.	.	20	/	69	68
CC(=O)Nc1ccc(C(=O)NC(CC(=O)O)c2ccc(Cl)cc2)cc1 (stereo not given)	.	.	.	.	/	/
CCCc1cc(=O)oc2c(CN(CC)CC)c(O)c(Cl)cc12	.	.	53.4	/	65.7	67.7
CNC(=S)NNC(=O)c1sc2cc(C(F)(F)F)cnc2c1-c1cccnc1	.	.	14	.	16	22
COc1ccccc1NC(=O)COC(=O)c1cc2ccccc2cc1O	.	.	.	.	/	/
O=C(O)[C@H](Cc1ccccc1)NC(=O)N1CCN(c2cccc(C(F)(F)F)c2)CC1	.	.	.	.	/	/
CCC[C@@H](NS(=O)(=O)c1ccc(C)cc1)C(=O)Oc1ccc2c3c(c(=O)oc2c1)CCC3	.	.	42	/	631	536
CC(=O)NC(Cc1ccc2c(c1)OCO2)C(=O)N1CCCC1 (stereo not given)	/	/	.	/	/	/
Cc1ccc(-c2cc(C(=O)NN3CCOCC3)c3cc(Br)ccc3n2)o1	.	.	51.9	.	.	.
CC(C)N(C(=O)[C@H]1C[C@H](CC(=O)NCC23CC4CC(CC(C4)C2)C3)C(=O)N2CCc3c([nH]c4cc(-c5ccco5)ccc34)[C@]12C)C(C)C	.	.	.	.	/	/
CCCCCNc1nc(NCCCO)c(C#N)c2c1CN(C)CC2	.	.	20	/	17	23
NS(=O)(=O)c1ccc(N2N=C(c3ccccc3)CC2c2ccc(Br)cc2)cc1 (stereo not given)	/	/	.	/	/	/
O=C(Nc1ccc2c(c1)OCO2)C(c1ccc(Cl)cc1)N1CCC2(CC1)OCCO2 (stereo not given)	.	.	18	.	.	.
CCOc1ccc(C(=O)NCCO)cc1	.	.	.	.	/	/
CCOC(=O)c1nn(-c2ccccc2)c(C#N)c1N	.	.	25	/	18	25
Nc1ccc2nc3c(c(Cl)c2c1)CCCC3	.	.	13.7	/	.	.
C=CCOc1ccc(Br)cc1CNC(C)(C)C	.	.	.	.	/	/
Cc1cc(NC(=O)CSCC(=O)N2CCN(c3cccc(C(F)(F)F)c3)CC2)no1	.	.	.	.	/	/
CCN1CCN(S(=O)(=O)c2ccc(Cl)c(C(=O)NCc3nc4ccccc4[nH]3)c2)CC1	.	.	.	.	/	/
O=CNc1cc(-c2ccc(C(=O)NC3CC3)cc2)cn2c(-c3ccccc3)cnc12	/	/	.	.	/	/
